Screening data: PubChem, The Scripps Research Institute Molecular Screening Center
Compounds with a hit are over-represented: about 2.3% of the library has one in this group of screens.
OXTR potentiator = human OXTR potentiators, primary screen, fluorescence, CHO-OTR cells, Fluo-8 calcium; AID 2445, 2010; activation, % at 3 µM; hit rate 0.061% among 320,000; Oxytocin receptor (Homo sapiens), P30559; Fluo-8 calcium fluorescence, potentiator mode; 0% = oxytocin EC15, 100% = EC100;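 active means activation above that plate's cutoff, the mean activation of tested compounds plus 3 SD, cut at about 6.6% in these data, passing the limit was not always enough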;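 further: 100% uses oxytocin at 75 nM as the full agonist control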
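assay system = CHO-OTR cells, human receptor | schedule = compound 6 min at room temperature before oxytocin, 100 s read | detection = Fluo-8 intracellular calcium fluorescence, ex 470-495, em 515-575 nm | evaluation = normalized max/min fluorescence ratio, % activation | control set = EC15 oxytocin alone as 0%, 75 nM oxytocin (EC100) as 100%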
TAAR1 antagonist = human TAAR1 antagonists, primary screen, Fluo-8 calcium fluorescence, CHO RD-HGA16 cells | Trace amine-associated receptor 1 (Homo sapiens), Q96RJ0 | antagonist | inhibition, % at 3 µM | hit rate 1.5% among 360,000 | AID 624466, 2012;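 active means inhibition above a per-plate cutoff, the mean inhibition of test compounds on that plate plus 3 SD, cut at about 49% in these data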;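 further: 0% = DMSO plus EC80 beta-PEA response and 100% = DMSO alone without agonist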
Target sequence (Q96RJ0 whole entry, looked up): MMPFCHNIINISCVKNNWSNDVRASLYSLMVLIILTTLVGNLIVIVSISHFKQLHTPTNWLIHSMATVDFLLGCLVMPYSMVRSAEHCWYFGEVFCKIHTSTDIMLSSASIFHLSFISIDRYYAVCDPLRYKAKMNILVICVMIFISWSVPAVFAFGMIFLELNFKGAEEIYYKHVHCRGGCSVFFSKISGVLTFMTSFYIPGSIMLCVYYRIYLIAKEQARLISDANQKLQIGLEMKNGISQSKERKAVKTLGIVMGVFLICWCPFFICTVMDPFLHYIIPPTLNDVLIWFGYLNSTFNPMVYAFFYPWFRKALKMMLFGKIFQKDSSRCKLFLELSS
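Test system: hTAAR1-expressing CHO RD-HGA16 cells, Gα16-coupled; Probe or stimulus: EC80 β-phenethylamine stimulus; Compound dosing: single nominal final test compound concentration of 3 µM; Timing: 140 s kinetic read after compound, 140 s after agonist; Signal: Fluo-8 calcium-sensitive fluorescence; Measure: % inhibition of agonist calcium response; Controls: DMSO and EC80 PEA controls.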
V1aR counter = agonists of human V1a receptor, primary screen, counter-screen for OXTR agonist project, fluorescence, CHO-V1R cells; hit rate 0.25% among 320,000; Fluo-8 calcium fluorescence, agonist mode; 0% DMSO, 100% 3 nM vasopressin; activation, % at 3 µM; AID 2797, 2010; Vasopressin V1a receptor (Homo sapiens), P37288;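 active means activation above the mean activation of all tested compounds plus 3 SD, per screening run, cut at about 20% in these data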;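 further: signal is peak over basal fluorescence ratio across a 100 second FLIPR read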
OXTR agonist = human OXTR agonists, primary screen, fluorescence, CHO-OTR cells, Fluo-8 calcium. Oxytocin receptor (Homo sapiens), P30559. Fluo-8 calcium fluorescence; normalized: DMSO 0%, oxytocin 100%. activation, % at 3 µM. hit rate 0.32% among 320,000. AID 2435, 2010;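 active means activation above the mean of all tested compounds plus 3 SD, cutoff set per screening run, cut at about 20% in these data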;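 further: peak over basal fluorescence ratio from a 100 s FLIPR kinetic read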
TAAR1 ag = human TAAR1 agonists, primary screen, Fluo-8 calcium fluorescence, CHO RD-HGA16 cells | hit rate 0.99% among 360,000 | activation, % at 3 µM | vehicle wells 0%, saturating PEA agonist 100% | Trace amine-associated receptor 1 (Homo sapiens), Q96RJ0 | AID 624467, 2012;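 active means activation above the mean activation of all test compounds in the run plus 3 SD, cut at about 38% in these data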
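Repeats: no replicates (n 1) | Material: CHO-derived RD-HGA16 cells with stable Gα16 and human TAAR1 | Technique: Kinetic Fluo-8 calcium fluorescence | Schedule: 17-24 h seeding, 75 min 37 °C dye, 30 min RT | Evaluation: % activation from peak over basal fluorescence ratio, DMSO-to-PEA scaled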
* hit, by the source's call.

Screening Cc1c2ccccc2nc2c(F)c(NCCO)c(F)c(F)c12 returned OXTR potentiator 0, TAAR1 antagonist 26, V1aR counter 3, OXTR agonist 2 and TAAR1 ag 13.
Screening OCCNc1nc(Nc2ccc(Br)cc2)nc2ccccc12 returned OXTR potentiator -26, TAAR1 antagonist 60*, V1aR counter 6, OXTR agonist 7 and TAAR1 ag 65*.
For CN1/C(=C\C(=O)C[n+]2cccc(Br)c2)C(C)(C)c2ccccc21 the results were OXTR potentiator -9, TAAR1 antagonist -7, V1aR counter -1, OXTR agonist 0 and TAAR1 ag 6.
`CN1/C(=C/C2CC(=O)N(c3cccc4ccccc34)C2=O)C(C)(C)c2ccccc21` (centres undefined) gave OXTR potentiator -10, TAAR1 antagonist 50*, V1aR counter 1, OXTR agonist 1 and TAAR1 ag 16.
`CCc1cc2c(N3CCN(c4ccccc4)CC3)ncnc2s1` gave OXTR potentiator -10, TAAR1 antagonist 66*, V1aR counter 6, OXTR agonist 0 and TAAR1 ag 8.
For O=S1(=O)CC(N2CCC(c3ccccc3)CC2)CN1C1CCCCC1 (centres undefined) the results were TAAR1 antagonist -22 and TAAR1 ag 4.
`O=C1N[C@H](Cc2ccccc2)COC(=O)[C@H](Cc2ccc(F)cc2)CC/C=C/C[C@@H]1CC(=O)N(CCO)Cc1ccccc1` gave OXTR potentiator -10, TAAR1 antagonist 64*, V1aR counter 4, OXTR agonist 2 and TAAR1 ag 44*.
Screening CCN(CC)c1ccc(C=C2C(=O)OC(c3ccccc3)OC2=O)cc1 (centres undefined) returned OXTR potentiator -6, TAAR1 antagonist 11, V1aR counter 1, OXTR agonist 1 and TAAR1 ag 4.
`O=C(Nc1ccc(N=Nc2ccccc2)cc1)c1ccccc1Cl` gave OXTR potentiator -6, TAAR1 antagonist 49*, V1aR counter -1, OXTR agonist -1 and TAAR1 ag -1.
COC(=O)C1=C(C)N(Cc2ccccc2C(F)(F)F)C(=NCc2ccc3c(c2)OCO3)NC1c1cccc(Cl)c1 (centres undefined) was read as TAAR1 antagonist 8 and TAAR1 ag 17.
Screening CCCC(=O)Nc1cccc(-c2nc3ccccc3o2)c1 returned OXTR potentiator -7, TAAR1 antagonist -2, V1aR counter 2, OXTR agonist 4 and TAAR1 ag 15.
Screening COc1cccc(NC(=O)c2oc3ccc(S(=O)(=O)N4CCOCC4)cc3c2C)c1 returned OXTR potentiator -2, TAAR1 antagonist 52*, V1aR counter 4, OXTR agonist 0 and TAAR1 ag 19.
Screening N#C/C(=C/c1ccc(N2CCOCC2)o1)c1ccc(Br)cc1 returned OXTR potentiator -14, TAAR1 antagonist 57*, V1aR counter 1, OXTR agonist 6 and TAAR1 ag 29.
Cc1cc(C)cc(N2CC(c3nc4ccccc4n3C)CC2=O)c1 (centres undefined) was read as OXTR potentiator -7, TAAR1 antagonist -4, V1aR counter 1, OXTR agonist 2 and TAAR1 ag 5.
Screening COC(=O)[C@@H](N[C@H](/C=C/c1ccccc1)[C@@H](O)Cc1ccccc1)C(C)C returned TAAR1 antagonist -4 and TAAR1 ag -3.
For Cc1ccc(OCC(=O)Nc2ccc(S(=O)(=O)N(C)C3CCN(C)CC3)cc2)c(C)c1 the results were OXTR potentiator -5, TAAR1 antagonist -14, V1aR counter 8, OXTR agonist 8 and TAAR1 ag 14.
`O=C(NCCN1CCC(n2c(=O)[nH]c3ccccc32)CC1)c1cccc2c1-c1ccccc1C2=O` gave TAAR1 antagonist 59* and TAAR1 ag 10.
For Cc1cccc(N2C(=O)c3cccc4c(N(C)CCO)ccc(c34)C2=O)c1 the results were OXTR potentiator -13, V1aR counter 38* and OXTR agonist 53*.
Cc1nc2nc(C)n(CCN3CCOCC3)c(=O)c2c(-c2cccc([N+](=O)[O-])c2)c1C(=O)CCCCCCCCCCN1CCC(c2ccccc2)(c2ccccc2)CC1 was read as TAAR1 antagonist 49* and TAAR1 ag 18.
For Cc1ccc(C2C(C#N)=C(N)SC(N)=C2C#N)cc1 the results were TAAR1 antagonist 48 and TAAR1 ag 50*.
C=CCn1c(SCC(=O)NCC(=O)OCC)nnc1-c1cccc(OC)c1 was read as OXTR potentiator -10, TAAR1 antagonist -2, V1aR counter 0, OXTR agonist -1 and TAAR1 ag 12.
CC(C)N(CC(=O)Nc1ccc(Cl)cc1C(F)(F)F)C(=O)CCl was read as OXTR potentiator -4, TAAR1 antagonist -14, V1aR counter 1, OXTR agonist 1 and TAAR1 ag 1.
`CCN(C(=O)COc1cc(=O)n(CC)c2ccccc12)c1cc(Cl)ccc1OC` gave OXTR potentiator -1, TAAR1 antagonist 49*, V1aR counter 0, OXTR agonist -1 and TAAR1 ag 8.
`CCn1c(C)nc2cc(C(=O)NNC(=O)Nc3ccc(Cl)c(Cl)c3)ccc21` gave OXTR potentiator -16, TAAR1 antagonist 20, V1aR counter 1, OXTR agonist 0 and TAAR1 ag 41*.
CC(C)(C)CN1CCNC(=O)C1CC(=O)NCCc1ccccc1C(F)(F)F (centres undefined) was read as OXTR potentiator -11, TAAR1 antagonist -1, V1aR counter 0, OXTR agonist 0 and TAAR1 ag 17.
For Cc1cc(C(=O)N/N=C/c2ccc(OC(=O)c3ccccc3Br)cc2)n[nH]1 the results were OXTR potentiator 3, TAAR1 antagonist 54*, V1aR counter 4, OXTR agonist 2 and TAAR1 ag 13.
For COc1ccc(N(CC(=O)NCCSCc2ccccc2C)S(=O)(=O)c2ccccc2)cc1 the results were OXTR potentiator -15, TAAR1 antagonist 52*, V1aR counter 2, OXTR agonist 3 and TAAR1 ag 5.
Screening O=C(COc1ncnc2cc([N+](=O)[O-])ccc12)NC(=O)NC1CCCCC1 returned OXTR potentiator -6, TAAR1 antagonist -2, V1aR counter 1, OXTR agonist 1 and TAAR1 ag 41*.
Screening COC(=O)[C@@]1(Cc2ccc(F)cc2)[C@H]2c3cc(C(=O)N(C)C)n(CCc4ccccn4)c3C[C@H]2CN1C(=O)c1ccccc1 returned OXTR potentiator -4, TAAR1 antagonist 2, V1aR counter 5, OXTR agonist 12 and TAAR1 ag 36.
For COc1cccc(/C=N/n2c(-c3ccco3)nc3ccccc3c2=O)c1 the results were OXTR potentiator -9, TAAR1 antagonist 49*, V1aR counter -1, OXTR agonist -2 and TAAR1 ag 14.
